High-throughput results deposited in PubChem by several laboratories.
SKKanGAS inh – inhibitors of SKKanGAS S. pyogenes growth in kanamycin (SK-promoter or general growth effect) | BacTiter-Glo, 6 h | inhibition, % at 7.5 µM | 1.3% of 300,000 active;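 active means mean replicate score, as percent of positive control median, at least 50; inconclusive means mean below 50 but one replicate at or above 50; inactive means mean and every replicate below 50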;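 further: strain carries kanamycin resistance gene driven by streptokinase promoter and grows in 40 µg/ml kanamycin; loss of luminescence reflects streptokinase promoter inhibition or plain growth inhibition; 0% = median of DMSO wells and 100% = positive control at its reference dose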
WT yeast gro inh – growth inhibition of WT yeast, mitochondrial fusion screen; inhibition, % at 10 µM; 2.1% of 190,000 active; mitochondrial fusion phenotypic screen, WT strain; in the data active means inhibition above about 58%; tested in S. cerevisiae
Insulin prom up – MIN6 insulin promoter up-regulation. MIN6 insulin promoter-GFP reporter, high-content imaging; stronger effect = higher value. AID 1625. 0.3% of 190,000 active. z-score at 5 µM;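 active means z-score above 3 at 5 µM with at least 500 cells counted in the well; inconclusive means wells under 500 cells, flagged as cytotoxic or low count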
Autophagy HCS – modulators of autophagy; MEF GFP-LC3 puncta imaging; test concentration mostly 10 µM; calls only at 10 µM (by protocol); 0.98% of 190,000 active; AID 463193;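 active means percentage of spot-positive cells more than 3 SD above its plate mean, without a fluorescence outlier flag or 80% toxicity; inconclusive means no clear call, values can overlap the other calls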;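 further: spot-positive cell cutoff set from DMSO-treated cells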
Rad51 HR inh – blocks human Rad51 in homologous recombination | Q06609 | hRad51 DNA strand exchange, fluorescence dequenching | inhibition, % at 10 µM | 0.085% of 200,000 active;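 active means inhibition above 40% at the single screening dose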;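 further: 0% = DMSO control wells and 100% = blanks with heterologous ssDNA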
Target sequence (Q06609 whole entry, looked up): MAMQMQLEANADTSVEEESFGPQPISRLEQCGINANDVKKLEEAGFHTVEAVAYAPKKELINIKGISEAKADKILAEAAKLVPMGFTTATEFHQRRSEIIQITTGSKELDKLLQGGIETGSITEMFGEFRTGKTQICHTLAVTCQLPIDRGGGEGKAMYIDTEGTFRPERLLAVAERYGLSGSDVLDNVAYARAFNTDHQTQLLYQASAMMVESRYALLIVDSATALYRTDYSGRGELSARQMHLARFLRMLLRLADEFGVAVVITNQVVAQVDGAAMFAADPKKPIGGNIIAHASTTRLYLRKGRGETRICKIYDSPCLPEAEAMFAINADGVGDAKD
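Test system: preformed human Rad51 ssDNA filaments. Compound dosing: single dose, 10 µM final compound. Incubation: filaments 15 min 37 °C, then compound 30 min. Technique: FRET fluorescence dequenching, excitation 485 nm, emission 520 nm. Read-out basis: percent inhibition from fluorescence, normalised to plate control and blank means. Benchmarks: plate controls and plate blanks.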
Cl transport mod – KCC2 (human) Cl- transport modulation; Q9H2X9; KCC2 cells, thallium flux FluoZin-2 fluorescence; B-score of Tl+ flux slope (higher = more flux/activation; lower = inhibition) at 10 µM; 2.2% of 190,000 active; AID 1456;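 active means thallium flux slope and its plate-corrected score both differing from the plate sample mean at a set confidence after two filtering rounds, in either direction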;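 further: slope of fluorescence scaled to starting intensity during 10 to 20 s after thallium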
KCC2 secondary – confirmation of human KCC2 transport modulators; 15% of 3,700 active; normalised thallium flux (F/F0 slope) at 10 µM; HEK293-KCC2, thallium flux, FluoZin2 fluorescence; stronger effect = higher value; shares compounds with Cl transport mod;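 active means thallium flux slope above the same plate's solvent-only control mean plus 3 SD; inconclusive means the two replicate wells disagree; inactive means no significant difference from solvent-only control wells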
KCC2 bumet counter – thallium flux despite bumetanide block in KCC2 cells, secondary assay 3. HEK293-KCC2 + bumetanide/ouabain, thallium flux FluoZin2; stronger effect = higher value. shares compounds with Cl transport mod. normalized thallium flux at 10 µM. 49% of 3,700 active;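 active means thallium entry rate above the same plate's blocked-transporter control wells by more than 3 SD; inconclusive means the two repeat wells disagree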;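 further: raw slope of fluorescence over initial fluorescence between 10 and 20 s after thallium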
KCC2 secondary2 – KCC2 (human) modulation, second secondary assay; shares compounds with Cl transport mod; HEK293-KCC2, thallium flux FluoZin2 fluorescence; actives lie on both sides; F/F0 rise rate, 10–20 s post-thallium; normalized thallium flux at 10 µM; 23% of 3,700 active;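 active means thallium flux slope more than 3 SD above or below the plate's solvent-only control mean, mostly below; inconclusive means the two repeat wells disagreed; inactive means no significant shift from solvent-only controls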;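 further: raw slope with 0.1% DMSO as baseline and bumetanide as block control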
HEK293 Tl flux – parental HEK flux effect, counter-screen | HEK293 parental cells, thallium flux FluoZin2, ouabain; baseline-ratio fluorescence slope, 10–20 s after thallium | shares compounds with Cl transport mod | thallium flux rate (normalised fluorescence) at 10 µM | AID 1716 | 46% of 3,700 active;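 active means thallium flux rate significantly above the same plate's solvent-only control wells, beyond their mean plus 3 SD; inconclusive means the two replicate wells gave conflicting results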
KCC2 retest ouab – confirmation of human KCC2 modulators with ouabain; shares compounds with Cl transport mod; HEK293-KCC2, thallium flux FluoZin2 fluorescence; bidirectional: low = inhibitor, high = activator; raw Tl+ flux slope (below DMSO = inhibition, above = activation) at 10 µM; 48% of 3,700 active;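 active means thallium flux slope beyond 3 SD from same-plate DMSO control mean in most replicates, usually higher, sometimes lower; inconclusive means repeat tests gave conflicting results; inactive means no significant difference from controls in most replicates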;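 further: slope of initial-normalized fluorescence between seconds 10 and 20 after thallium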
HEK293 Tl flux2 – parental HEK flux effect, counter-screen 2 | HEK293 parental, thallium flux FluoZin-2 fluorescence slope | shares compounds with Cl transport mod | 33% of 3,700 active | thallium flux slope at 10 µM;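 active means thallium flux slope above the same plate's solvent-control mean plus 3 SD in both duplicate wells; inconclusive means duplicate wells that disagreed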;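 further: run without ouabain in cells lacking the KCC2 cotransporter; slope of fluorescence scaled to its starting value between 10 and 20 s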
Numbers without * were called inactive; i = inactive; ? = inconclusive; nt = not tested or not shown. The list is not random: actives were taken first. Their share in the collection is about 4.2%.

SMILES | SKKanGAS inh | WT yeast gro inh | Insulin prom up | Autophagy HCS | Rad51 HR inh | Cl transport mod | KCC2 secondary | KCC2 bumet counter | KCC2 secondary2 | HEK293 Tl flux | KCC2 retest ouab | HEK293 Tl flux2
CC(C)(C)c1ccc(-c2nnc(SCC(=O)NC3CCS(=O)(=O)C3)n2N)cc1 (centres undefined) | 2.6 | -23.2 | 1 | i | 12.0 | 0.00152 | nt | nt | nt | nt | nt | nt
COC(=O)NCC12CC3CC(C1)CC(CNC(=O)OC)(C3)C2 | 1.4 | 4.3 | 0.12 | i | 11.1 | 0.121 | 0.00749 | 0.00441 | 0.0284 | 0.0071 | 0.0191 | 0.00963
CCn1nc(C)c(/C=N/NC(=S)Nc2ccc(Cl)cc2Cl)c1C | 5.9 | 12.5 | -0.85 | i | nt | 4.47* | 0.00815 | 0.0105* | 0.031 | 0.0084* | ? | ?
CC(C)c1ccc(NC(=S)NNC(=O)c2cccs2)cc1 | -1.8 | 16.0 | 0.79 | i | -9.2 | 24.9* | ? | 0.0376* | 0.0274 | 0.0183* | ? | ?
Cn1c(C(=O)NCCN2CCN(c3ccccc3F)CC2)cc2c(=O)n(C)c3ccccc3c21 | 0.0 | 3.8 | -0.19 | i | nt | -4.67* | 0.005 | 0.00476 | 0.022* | 0.00762 | ? | 0.0113
Cc1cc(Cl)ccc1OC(C)C(=O)Nc1cnn(CCCC(=O)O)c1 (centres undefined) | 4.7 | nt | nt | nt | nt | nt | nt | nt | nt | nt | nt | nt
CC1c2ccsc2CCN1S(=O)(=O)c1cccs1 (centres undefined) | 6.9 | nt | -0.41 | nt | 13.3 | -1.56 | nt | nt | nt | nt | nt | nt
CCOC(=O)N1CCN(C(=O)c2cc3cc(OC)c(OC)cc3[nH]2)CC1 | -4.0 | nt | nt | nt | nt | nt | nt | nt | nt | nt | nt | nt
CN(C(=S)Nc1ccc(SC(F)F)cc1)C(c1ccccc1)c1ccccc1 | 21.5 | nt | nt | nt | nt | nt | nt | nt | nt | nt | nt | nt
C=CCN(C(=O)c1csnn1)C(C(=O)NC1CCCC1)c1ccccc1F (centres undefined) | 0.7 | nt | nt | nt | nt | nt | nt | nt | nt | nt | nt | nt
O=C(O)c1cc([N+](=O)[O-])ccc1NCc1ccccc1 | 23.8 | -1.4 | -0.18 | i | nt | -5.28* | 0.00988 | 0.00729 | 0.0245* | 0.00685 | ? | 0.0102
S=C(NCCc1ccccc1)NN=C1CCCCCC1 | 35.4 | 65.7* | nt | i | -79.1 | 9.4* | 0.00759 | 0.016* | 0.0354 | ? | ? | 0.012
CCOc1ccc(C2C(=O)N(C3CCCCC3)CC(=O)N2CC2CCCO2)cc1OC (centres undefined) | nt | -25.4 | 0 | i | nt | nt | 0.0167 | 0.0048 | 0.0282 | 0.00724 | 0.0157 | 0.0106
O=C(c1ccccc1NS(=O)(=O)c1ccc(Cl)cc1)N1CCc2ccccc21 | 1.6 | 30.2 | 0.4 | i | -4.4 | 6.1* | 0.0113 | 0.0445* | 0.0303 | 0.013* | 0.0535* | 0.0112*
CC1=C(C(=O)OCc2ccccc2)C(c2ccco2)C2=C(CC(C)(C)CC2=O)N1 (centres undefined) | 1.3 | 7.2 | -0.28 | i | 1.4 | -4.32* | ? | 0.00516 | 0.0294 | 0.00622 | 0.0502* | ?
CC(C)CCNc1nc(N)c([N+](=O)[O-])c(N2CCCCCC2)n1 | 30.3 | nt | nt | nt | nt | nt | nt | nt | nt | nt | nt | nt
CCc1ccc(N2CC(C(=O)Nc3nc4ccc(S(C)(=O)=O)cc4s3)CC2=O)cc1 (centres undefined) | 5.8 | nt | nt | nt | nt | nt | nt | nt | nt | nt | nt | nt
O=C(COC(=O)c1cccnc1Cl)Nc1nc(-c2ccccc2)cs1 | 3.7 | 14.3 | 0.56 | i | -4.0 | -5.34* | 0.0056* | 0.00626 | 0.0286 | 0.00677 | 0.0409* | 0.00997
CCN(CC)CCCNC(=O)c1cn(CCOC)c(=O)c2c1c1ccccc1n2C | nt | -4.4 | 0.86 | i | 2.5 | nt | 0.00944 | ? | 0.0339 | 0.00751 | 0.0207 | 0.0105
Cc1ccc(Cl)cc1N1CCN(C(=O)c2ccc3c(c2)CCN3S(C)(=O)=O)CC1 | 5.9 | nt | nt | nt | nt | nt | nt | nt | nt | nt | nt | nt
O=S(=O)(Nc1ncnc2sc3c(c12)CCC3)c1ccc2ccccc2c1 | nt | 12.2 | 0.9 | i | -5.0 | -3.1* | 0.00764 | 0.00562* | 0.0287 | 0.0076 | 0.0164 | 0.0102
O=C(NCCCc1ccccc1)c1cc([N+](=O)[O-])ccc1Cl | -8.3 | 12.9 | -0.04 | i | nt | -7.5* | ? | 0.00449 | 0.0204* | ? | 0.0123* | 0.00984
O=C(c1ccc(N2CCCCCC2)c([N+](=O)[O-])c1)N1CCc2ccccc21 | 11.6 | 15.2 | -0.37 | i | -6.8 | -6.68* | 0.0155 | ? | 0.0232* | 0.0071 | 0.0118 | 0.00942
Cc1sc2nc[nH]c(=O)c2c1-c1ccc(F)cc1 | 10.6 | nt | nt | nt | nt | nt | nt | nt | nt | nt | nt | nt
CSc1nc(SCCN(C)C)c2c3c(sc2n1)COC(C)(C)C3 | 0.5 | nt | -0.61 | nt | -2.2 | 0.96 | nt | nt | nt | nt | nt | nt
SMILES | SKKanGAS inh | WT yeast gro inh | Insulin prom up | Autophagy HCS | Rad51 HR inh | Cl transport mod | KCC2 secondary | KCC2 bumet counter | KCC2 secondary2 | HEK293 Tl flux | KCC2 retest ouab | HEK293 Tl flux2
CCOC(=O)c1[nH]c(C)c(C(=O)O)c1C | nt | 9.9 | -0.43 | i | 2.2 | -1.09 | nt | nt | nt | nt | nt | nt
O=C1Nc2ccc([N+](=O)[O-])cc2OC1CCN1CCN(Cc2ccccc2)CC1 (centres undefined) | -2.0 | 3.1 | 0.26 | i | nt | -4.2* | 0.0103 | 0.00634 | 0.0263* | 0.00828 | 0.0135* | 0.0107
CCCn1nc(Oc2nc(NCC)nc(NC(C)C)n2)ccc1=O | -1.2 | 1.6 | -0.83 | i | 2.0 | -4.38* | 0.00904 | 0.00628 | 0.0347 | 0.00736 | 0.0219 | 0.0103
COc1ccc(-n2c(=S)[nH]c3sc(-c4ccccc4)cc3c2=O)c(OC)c1 | 12.9 | nt | -0.15 | nt | 9.5 | 9.49* | 0.0141* | 0.0268* | 0.0246* | 0.02* | ? | 0.0123
CC(C)OC(=O)CSc1ncnc2c1cnn2Cc1ccccc1 | 7.0 | 0.3 | -0.13 | i | 5.0 | -3.55* | 0.00957 | 0.00717 | 0.0318 | 0.0074 | 0.019 | 0.011
Cc1ccc(C(C)C)c(OCc2ccc(C(=O)N/N=C/c3ccc(O)c(O)c3)cc2)c1 | 30.8 | -12.0 | 0.73 | i | 3.2 | 0.405 | nt | nt | nt | nt | nt | nt
COc1cccc(/C=N/NC(=O)Cn2cnc3c2c(=O)n(C)c(=O)n3C)c1 | -1.2 | nt | -0.02 | nt | 10.8 | 0.621 | nt | nt | nt | nt | nt | nt
